Experimental data taken from ChEMBL document CHEMBL1147379, “Antineoplastic agents, 256. Cell growth inhibitory isocarbostyrils from Hymenocallis” (1993).

Legend:
Format in all cases: functional
[1] = system: CCRF-CEM; assay: Growth inhibition of human CCRF-CEM cells
Summary of the method: (§1)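 NCI 60-human-tumour-cell-line primary in vitro screen. Each compound was tested eight separate times across three concentration ranges with upper limits of 10⁻⁴, 10⁻⁵ and 10⁻⁶ M. Each range used five 10-fold dilutions. GI₅₀, TGI and LC₅₀ were calculated from the concentration-response curves for each cell line, and averaged mean-graph values were constructed from them.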

[2] = system: HL-60; assay: Growth inhibition of human HL-60(TB) cells; summary of the method: as §1
[3] = system: K562; assay: Growth inhibition of human K562 cells; summary of the method: as §1
[4] = system: MOLT-4; assay: Growth inhibition of human MOLT4 cells; summary of the method: as §1
[5] = system: RPMI-8226; assay: Growth inhibition of human RPMI8226 cells; summary of the method: as §1
[6] = system: SR; assay: Growth inhibition of human SR cells
Summary of the method: (§2)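 NCI 60-human-tumour-line in vitro primary screen. Each compound tested eight separate times over three concentration ranges (upper limits 10⁻⁴, 10⁻⁵ and 10⁻⁶ M), each range as five 10-fold dilutions. GI₅₀ (also TGI and LC₅₀) derived from the concentration-response curves, reported as averaged values per cell line (negative log₁₀).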

[7] = system: A549; assay: Growth inhibition of human A549 cells; summary of the method: as §1
[8] = system: EKVX; assay: Growth inhibition of human EKVX cells; summary of the method: as §1
[9] = system: HOP-18; assay: Growth inhibition of human HOP18 cells; summary of the method: as §1
[10] = system: HOP-62; assay: Growth inhibition of human HOP62 cells; summary of the method: as §1
[11] = system: HOP-92; assay: Growth inhibition of human HOP92 cells; summary of the method: as §1
[12] = system: NCI-H226; assay: Growth inhibition of human NCI-H226 cells; summary of the method: as §1
[13] = system: NCI-H23; assay: Growth inhibition of human NCI-H23 cells; summary of the method: as §1
[14] = system: NCI-H322M; assay: Growth inhibition of human NCI-H322M cells; summary of the method: as §1
[15] = system: NCI-H460; assay: Growth inhibition of human NCI-H460 cells; summary of the method: as §1
[16] = system: NCI-H522; assay: Growth inhibition of human NCI-H522 cells; summary of the method: as §1
[17] = Growth inhibition of human LXFL529 cells; summary of the method: as §1
[18] = system: DMS-114; assay: Growth inhibition of human DMS114 cells; summary of the method: as §1
[19] = system: DMS-273; assay: Growth inhibition of human DMS273 cells; summary of the method: as §1
[20] = system: COLO 205; assay: Growth inhibition of human COLO205 cells; summary of the method: as §1
[21] = system: DLD-1; assay: Growth inhibition of human DLD1 cells; summary of the method: as §1
[22] = system: HCC 2998; assay: Growth inhibition of human HCC2998 cells; summary of the method: as §1
[23] = system: HCT-116; assay: Growth inhibition of human HCT116 cells; summary of the method: as §1
[24] = system: HCT-15; assay: Growth inhibition of human HCT15 cells; summary of the method: as §1
[25] = system: HT-29; assay: Growth inhibition of human HT-29 cells; summary of the method: as §1
[26] = system: KM12; assay: Growth inhibition of human KM12 cells; summary of the method: as §1
[27] = system: KM-20L2; assay: Growth inhibition of human KM20L2 cells; summary of the method: as §1
[28] = system: SW-620; assay: Growth inhibition of human SW620 cells; summary of the method: as §2
[29] = system: SF-268; assay: Growth inhibition of human SF268 cells; summary of the method: as §1
[30] = system: SF-295; assay: Growth inhibition of human SF295 cells; summary of the method: as §1
[31] = read-out: pLC50 (the source's name) (converted)

## O=C1N[C@H]2[C@H](O)[C@H](O)[C@@H](O)C[C@@H]2c2cc3c(cc21)OCO3
[1]
  GI50: 34.7 nM
[1]; [31]
  CC50: > 100000 nM
[1]; read-out: pTGI (converted)
  TGI: 525 nM
[2]
  GI50: 32.4 nM
[2]; [31]
  CC50: 30200 nM
[2]; read-out: pTGI (converted)
  TGI: 191 nM
[3]
  GI50: 46.8 nM
[3]; [31]
  CC50: > 100000 nM
[3]; read-out: pTGI (converted)
  TGI: 1100 nM
[4]
  GI50: 44.7 nM
[4]; [31]
  CC50: > 100000 nM
[4]; read-out: pTGI (converted)
  TGI: 1910 nM
[5]
  GI50: 95.5 nM
[5]; [31]
  CC50: > 100000 nM
[5]; read-out: pTGI (converted)
  TGI: 776 nM
[6]
  GI50: 52.5 nM
[6]; [31]
  CC50: 56200 nM
[6]; read-out: pTGI (converted)
  TGI: 3240 nM
[7]
  GI50: 100 nM
[7]; [31]
  CC50: > 100000 nM
[7]; read-out: pTGI (converted)
  TGI: 1290 nM
[8]
  GI50: 331 nM
[8]; [31]
  CC50: 81300 nM
[8]; read-out: pTGI (converted)
  TGI: 3720 nM
[9]
  GI50: 158 nM
[9]; [31]
  CC50: 79400 nM
[9]; read-out: pTGI (converted)
  TGI: 1700 nM
[10]
  GI50: 64.6 nM
[10]; [31]
  CC50: 10000 nM
[10]; read-out: pTGI (converted)
  TGI: 501 nM
[11]
  GI50: 75.9 nM
[11]; [31]
  CC50: > 100000 nM
[11]; read-out: pTGI (converted)
  TGI: 741 nM
[12]
  GI50: 151 nM
[12]; [31]
  CC50: 8710 nM
[12]; read-out: pTGI (converted)
  TGI: 759 nM
[13]
  GI50: 53.7 nM
[13]; [31]
  CC50: 6460 nM
[13]; read-out: pTGI (converted)
  TGI: 363 nM
[14]
  GI50: 70.8 nM
[14]; [31]
  CC50: 57500 nM
[14]; read-out: pTGI (converted)
  TGI: 708 nM
[15]
  GI50: 38.9 nM
[15]; [31]
  CC50: 52500 nM
[15]; read-out: pTGI (converted)
  TGI: 813 nM
[16]
  GI50: 37.1 nM
[16]; [31]
  CC50: 3800 nM
[16]; read-out: pTGI (converted)
  TGI: 240 nM
[17]; LXFL 529
  GI50: 46.8 nM
[17]; LXFL 529, read-out: pLC50 (the source's name) (converted)
  CC50: 26900 nM
[17]; LXFL 529, read-out: pTGI (converted)
  TGI: 708 nM
[18]
  GI50: 50.1 nM
[18]; [31]
  CC50: 14100 nM
[18]; read-out: pTGI (converted)
  TGI: 513 nM
[19]
  GI50: 61.7 nM
[19]; [31]
  CC50: 12000 nM
[19]; read-out: pTGI (converted)
  TGI: 603 nM
[20]
  GI50: 53.7 nM
[20]; [31]
  CC50: 457 nM
[20]; read-out: pTGI (converted)
  TGI: 200 nM
[21]
  GI50: 43.6 nM
[21]; [31]
  CC50: > 100000 nM
[21]; read-out: pTGI (converted)
  TGI: 832 nM
[22]
  GI50: 77.6 nM
[22]; [31]
  CC50: 15800 nM
[22]; read-out: pTGI (converted)
  TGI: 813 nM
[23]
  GI50: 33.1 nM
[23]; [31]
  CC50: 24000 nM
[23]; read-out: pTGI (converted)
  TGI: 398 nM
[24]
  GI50: 85.1 nM
[24]; [31]
  CC50: 85100 nM
[24]; read-out: pTGI (converted)
  TGI: 1200 nM
[25]
  GI50: 61.7 nM
[25]; [31]
  CC50: > 100000 nM
[25]; read-out: pTGI (converted)
  TGI: 813 nM
[26]
  GI50: 46.8 nM
[26]; [31]
  CC50: 24000 nM
[26]; read-out: pTGI (converted)
  TGI: 912 nM
[27]
  GI50: 51.3 nM
[27]; [31]
  CC50: 66100 nM
[27]; read-out: pTGI (converted)
  TGI: 912 nM
[28]
  GI50: 64.6 nM
[28]; [31]
  CC50: > 100000 nM
[28]; read-out: pTGI (converted)
  TGI: 2400 nM
[29]
  GI50: 70.8 nM
[29]; [31]
  CC50: 63100 nM
[29]; read-out: pTGI (converted)
  TGI: 1510 nM
[30]
  GI50: 141 nM
[30]; [31]
  CC50: 41700 nM
